Experimental findings from ChEMBL document CHEMBL1143745, “Utility of 6-amino-2-thiouracil as a precursor for the synthesis of bioactive pyrimidine derivatives” (2007) are described below.

In assay [1] the test system is Bacillus subtilis. In words: Antimicrobial activity against Bacillus subtilis. The format is functional. The method in brief:
(§1)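 Disk diffusion. A sterile filter-paper disk saturated with a measured quantity of sample is placed on agar heavily seeded with a spore suspension of the test organism. Bacteria are grown on nutrient agar and fungi on Dox's medium. The diameter of the clear inhibition zone around the disk is taken as the inhibitory measure. Ampicillin is the antibacterial reference and nystatin the antifungal reference.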

In assay [2] the test system is Staphylococcus aureus. In words: Antimicrobial activity against Staphylococcus aureus. The assay is classed as functional. The method in brief: as §1
Assay [3] has as its system Enterococcus faecalis. The assay is described as follows: Antimicrobial activity against Streptococcus faecalis. The format is functional. The method in brief: as §1
Assay [4] deals with Escherichia coli. In words: Antimicrobial activity against Escherichia coli. The format is functional. The method in brief: as §1
Assay [5] deals with Neisseria gonorrhoeae. The assay is described as follows: Antimicrobial activity against Neisseria gonorrhoeae. The assay is classed as functional. The method in brief:
as §1

Assay [6] has as its system Pseudomonas aeruginosa. The assay is described as follows: Antimicrobial activity against Pseudomonas aeruginosa. The format is functional. The method in brief:
as §1

The subject of assay [7] is HepG2. In words: Cytotoxicity against HEPG2 cells assessed as surviving fraction at 1 ug/ml after 48 hrs by ELISA. The assay is classed as functional, Homo sapiens. The method in brief:
(§2)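 SRB assay in human liver carcinoma HEPG2 or lung carcinoma H460 cells. Cells are seeded at 10⁴ per well and allowed to attach for 24 h. Compound is added at 0, 1, 2.5, 5 and 10 µg/ml, in triplicate wells per dose, for 48 h continuous exposure at 37 °C in 5% CO₂. Cells are then fixed and stained with sulforhodamine B. Bound dye is recovered in Tris-EDTA and read on an ELISA reader. Surviving fraction is plotted against concentration. Cisplatin is the positive control.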
(An ELISA detects its analyte on a solid surface through an enzyme-linked reagent.)

Assay [8] has as its system HepG2. The assay is described as follows: Cytotoxicity against HEPG2 cells assessed as surviving fraction at 2.5 ug/ml after 48 hrs by ELISA. The format is functional, Homo sapiens. The method in brief:
as §2

Assay [9] deals with HepG2. In words: Cytotoxicity against HEPG2 cells assessed as surviving fraction at 5 ug/ml after 48 hrs by ELISA. The format is functional, Homo sapiens. The method in brief:
as §2

The subject of assay [10] is HepG2. In words: Cytotoxicity against HEPG2 cells assessed as surviving fraction at 10 ug/ml after 48 hrs by ELISA. The assay is classed as functional, Homo sapiens. The method in brief: as §2
Assay [11] concerns NCI-H460. In words: Cytotoxicity against human H460 cells assessed as surviving fraction at 1 ug/ml after 48 hrs by ELISA. The assay is classed as functional. The method in brief: as §2
The subject of assay [12] is NCI-H460. In words: Cytotoxicity against human H460 cells assessed as surviving fraction at 2.5 ug/ml after 48 hrs by ELISA. The format is functional. The method in brief: as §2
Assay [13] deals with NCI-H460. In words: Cytotoxicity against human H460 cells assessed as surviving fraction at 5 ug/ml after 48 hrs by ELISA. The format is functional. The method in brief: as §2
For assay [14], the system named is NCI-H460. In words: Cytotoxicity against human H460 cells assessed as surviving fraction at 10 ug/ml after 48 hrs by ELISA. The format is functional. The method in brief:
as §2

Assay [15] has as its system Candida albicans. In words: Antimicrobial activity against Candida albicans. The format is functional. The method in brief:
as §1

Assay [16] concerns Saccharomyces cerevisiae. In words: Antimicrobial activity against Saccharomyces cerevisiae. The assay is classed as functional. The method in brief: as §1

`CC1(C)S[C@@H]2[C@H](NC(=O)[C@H](N)c3ccccc3)C(=O)N2[C@H]1C(=O)O` [AMPICILLIN]: the “inhibition zone (IZ)” value in [1] is 18 mm; in assay [2], 20 mm; in assay [3], 30 mm; in assay [4], 11 mm; in assay [5], 13 mm; in assay [6], 19 mm.

In the case of `COc1ccc(-c2cc(C#N)c3c(=O)[nH]c(=S)[nH]c3n2)cc1`, the Activity in assay [7] came out at 1.046; in [8] it was 0.968; in [9], 0.941; in assay [10] it was 0.914; in assay [11] it was 0.948; in assay [12] it was 0.897. Also, the Activity in [13] is 0.836; in assay [14] it was 0.808.

Turning to `COC(=O)c1c(-c2ccccc2)nc2[nH]c(=S)[nH]c(=O)c2c1C(=O)OC`, the “inhibition zone (IZ)” value in [1] stood at 16 mm; in [2] it was 16 mm; in assay [3] it was 15 mm; in assay [4], 16 mm; in [5] it was 15 mm; in [6] it was 16 mm. Also, the “inhibition zone (IZ)” value in assay [15] is 15 mm; in assay [16], 16 mm.

Turning to `COc1ccc(-c2cc(C(=O)c3ccco3)c3c(=O)[nH]c(=S)[nH]c3n2)cc1`, the “inhibition zone (IZ)” value in assay [1] worked out at 11 mm; in assay [2], 11 mm; in assay [3], 11 mm; in assay [4] it was 11 mm; in assay [5] it was 12 mm; in assay [6], 11 mm. The “inhibition zone (IZ)” value came out at 11 mm in assay [15] and 12 mm in [16].

Turning to `O=C(c1ccc2ccccc2c1)c1cc(-c2ccccc2)nc2[nH]c(=S)[nH]c(=O)c12`, the “inhibition zone (IZ)” value stood at 10 mm in assay [1]; 11 mm in assay [2]; 11 mm in assay [3]; 10 mm in assay [4]; 12 mm in assay [5]; 11 mm in assay [6]. For the same compound, the “inhibition zone (IZ)” value in [15] is reported as 10 mm; in [16], 12 mm.

Turning to `COC(=O)c1c(-c2ccc(OC)cc2)nc2[nH]c(=S)[nH]c(=O)c2c1C(=O)OC`, the “inhibition zone (IZ)” value in [1] is 14 mm; in assay [2], 15 mm; in assay [3] it was 14 mm; in assay [4] it was 14 mm; in [5], 14 mm; in [6], 14 mm. Besides, the “inhibition zone (IZ)” value in assay [15] and in [16] was 14 mm each time. For the same compound, the Activity in assay [7] is recorded as 0.895; in [8], 0.823; in assay [9] it was 0.786; in assay [10], 0.709; in [11], 0.962; in assay [12], 0.887. Further, the Activity in assay [13] is 0.808; in assay [14], 0.743.

On to NYSTATIN, for which the figures for the inhibition zone (IZ) in assay [15] and in [16] were 12 mm and 11 mm, respectively.

As to `CCOC(=O)c1c(-c2ccccc2)nc2[nH]c(=S)[nH]c(=O)c2c1C(=O)OCC`, the “inhibition zone (IZ)” value was 12 mm in assay [1]; 12 mm in [2]; 12 mm in assay [3]; 11 mm in assay [4]; 13 mm in assay [5]; 13 mm in assay [6]. For the same compound, the “inhibition zone (IZ)” value in [15] was 12 mm; in assay [16], 11 mm. The Activity in assay [7] turned out to be 0.968; in assay [8] it was 0.914; in [9], 0.841; in [10], 0.805; in [11], 0.855; in [12] it was 0.827. Further, the Activity in [13] is 0.771; in assay [14] it was 0.72.

In the case of `CCOC(=O)c1cc(-c2ccccc2)nc2[nH]c(=S)[nH]c(=O)c12`, the “inhibition zone (IZ)” value in assay [1] is on record as 11 mm; in assay [2], 11 mm; in assay [3], 11 mm; in assay [4], 11 mm; in assay [5], 12 mm; in assay [6], 11 mm. The “inhibition zone (IZ)” value in assay [15] amounted to 11 mm; in assay [16] it was 12 mm.

As for `CCOC(=O)c1cc(-c2ccc(OC)cc2)nc2[nH]c(=S)[nH]c(=O)c12`, the Activity was 1.018 in [7]; 1 in [8]; 0.977 in assay [9]; 0.927 in assay [10]; 0.948 in assay [11]; 0.915 in assay [12]. Further, the Activity in [13] is listed as 0.776; in [14] it was 0.646.

Turning to `O=C(c1cccs1)c1cc(-c2ccccc2)nc2[nH]c(=S)[nH]c(=O)c12`, the “inhibition zone (IZ)” value in assay [1] is reported as 13 mm; in [2], 12 mm; in assay [3] it was 12 mm; in assay [4], 13 mm; in assay [5], 13 mm; in assay [6] it was 12 mm. The results for the “inhibition zone (IZ)” value in assay [15] and in assay [16] were 13 mm and 12 mm, respectively. Moreover, the Activity in assay [7] stood at 1.05; in [8], 1.005; in [9], 0.905; in assay [10] it was 0.85; in assay [11], 0.943; in assay [12] it was 0.869. Also, the Activity in assay [13] amounted to 0.808; in [14], 0.641.

For the compound `N#Cc1cc(-c2ccccc2)nc2[nH]c(=S)[nH]c(=O)c12`, the “inhibition zone (IZ)” value is listed as 11 mm in assay [1]; 11 mm in assay [2]; 12 mm in assay [3]; 12 mm in assay [4]; 12 mm in assay [5]; 11 mm in assay [6]. In addition, the “inhibition zone (IZ)” value in [15] and in assay [16] was 12 mm throughout.

As for `COc1ccc(-c2cc(C(=O)c3cccs3)c3c(=O)[nH]c(=S)[nH]c3n2)cc1`, the “inhibition zone (IZ)” value in assay [1] is 11 mm; in assay [2], 11 mm; in assay [3], 12 mm; in [4] it was 12 mm; in assay [5] it was 14 mm; in [6], 11 mm. Besides, the “inhibition zone (IZ)” value in assay [15] and in [16] was 12 mm in each case.
